Converted amounts (≈) assume the structure as drawn. Where a SMILES comes first, the peptide text is derived from it. Bridges are numbered along the chain shown (N, C = ends). [ ]: non-standard residue; d: D form. The star is where a group is joined. X1 = CC[C@H](C)CCCCC(=O)*; Dab = NCC[C@H](N)C(=O)O

Holding throughout (assay type): functional
Assay [1] has as its system Acinetobacter baumannii. The experiment in a line: Antibacterial activity against Acinetobacter baumannii 649 measured after 24 hrs in presence of 25% human serum by microtiter dilution method. Particulars: Acinetobacter baumannii, 649, 24 h. In short, it runs like this:
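Blood strain 649 was tested by MH broth microdilution with and without 25% (v/v) human serum added to the medium. The test used a final inoculum of 5 × 10^5 cfu/mL and incubation at 37 °C. The ratio is the MIC in serum over the MIC in MH alone.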

Assay [2] concerns Acinetobacter baumannii. The experiment in a line: Antibacterial activity against Acinetobacter baumannii 649 measured after 24 hrs by microtiter dilution method. Particulars: Acinetobacter baumannii, 649, 24 h. In short, it runs like this:
(§1)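 Broth microdilution in Mueller-Hinton (MH) medium. […] Plates were incubated 24 h at 37 °C. MIC was the lowest peptide concentration that inhibited growth, based on three sets of replicates.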

The subject of assay [3] is Acinetobacter baumannii. The experiment in a line: Antibacterial activity against polymyxin B/colistin-resistant Acinetobacter baumannii M89955 measured after 24 hrs by microtiter dilution method. In short, it runs like this: as §1
The subject of assay [4] is Acinetobacter baumannii. Kind of assay: Antibacterial activity against polymyxin B/colistin-resistant Acinetobacter baumannii M89953 measured after 24 hrs by microtiter dilution method. In short, it runs like this: as §1
Assay [5] concerns Acinetobacter baumannii. Kind of assay: Antibacterial activity against polymyxin B/colistin-resistant Acinetobacter baumannii M89952 measured after 24 hrs by microtiter dilution method. In short, it runs like this: as §1
The subject of assay [6] is Acinetobacter baumannii. Kind of assay: Antibacterial activity against polymyxin B/colistin-resistant Acinetobacter baumannii M89951 measured after 24 hrs by microtiter dilution method. In short, it runs like this:
as §1

In assay [7] the test system is Acinetobacter baumannii. Kind of assay: Antibacterial activity against polymyxin B/colistin-resistant Acinetobacter baumannii M89941 measured after 24 hrs by microtiter dilution method. In short, it runs like this: as §1
Assay [8] has as its system Acinetobacter baumannii. Kind of assay: Antibacterial activity against polymyxin B/colistin-resistant Acinetobacter baumannii M89963 measured after 24 hrs by microtiter dilution method. In short, it runs like this: as §1
Assay [9] relates to Acinetobacter baumannii. Kind of assay: Antibacterial activity against polymyxin B/colistin-resistant Acinetobacter baumannii M89949 measured after 24 hrs by microtiter dilution method. In short, it runs like this:
as §1

A word on the MIC: it is the smallest concentration in the dilution series that meets the test's criterion for growth inhibition. As to `CC(=O)N[C@H](CCCCN)C(=O)N[C@H](CC(C)C)C(=O)N[C@H](CCCNC(=N)N)C(=O)N[C@H](CO)C(=O)N[C@H](CC(C)C)C(=O)N[C@H](CC(C)C)C(=O)N[C@H](CCCNC(=N)N)C(=O)N[C@@H](C(=O)N[C@H](CC(C)C)C(=O)N[C@H](CO)C(=O)N[C@H](CCCNC(=N)N)C(=O)N[C@H](C)C(=O)N[C@H](CCCCN)C(=O)N[C@H](C)C(=O)N[C@H](C)C(=O)N[C@H](CCCCN)C(=O)N[C@H](CC(C)C)C(=O)N[C@H](CCCNC(=N)N)C(=O)N[C@@H](C(=O)N[C@H](CC(C)C)C(=O)N[C@H](CC(C)C)C(=O)N[C@H](CCCNC(=N)N)C(=O)N[C@H](C)C(=O)N[C@H](CC(C)C)C(=O)N[C@H](CO)C(=O)N[C@H](CCCNC(=N)N)C(N)=O)[C@H](C)O)[C@H](C)O` (Ac-[dK][dL][dR][dS][dL][dL][dR][dT][dL][dS][dR][dA][dK][dA][dA][dK][dL][dR][dT][dL][dL][dR][dA][dL][dS][dR]-NH2), the MIC in assay [1] was 1.3 µM; in assay [2] it was 0.7 µM (≈ 2.12 µg/mL); in assay [3] (M89955, 24 h) it was 0.7 µM (≈ 2.12 µg/mL); in assay [4] (M89953, 24 h) it was 0.7 µM (≈ 2.12 µg/mL); in [5] (M89952, 24 h), 0.7 µM (≈ 2.12 µg/mL); in assay [6] (M89951, 24 h), 0.7 µM (≈ 2.12 µg/mL). This compound came in with an MIC in [7] (M89941, 24 h) of 1.3 µM (≈ 3.94 µg/mL).
As for `CC[C@H](C)CCCCC(=O)N[C@@H](CCN)C(=O)N[C@H](C(=O)N[C@@H](CCN)C(=O)N[C@H]1CCNC(=O)[C@H]([C@@H](C)O)NC(=O)[C@H](CCN)NC(=O)[C@H](CCN)NC(=O)[C@H](CC(C)C)NC(=O)[C@@H](Cc2ccccc2)NC(=O)[C@H](CCN)NC1=O)[C@@H](C)O` (X1-[Dab]T[Dab][Dab][Dab][dF]L[Dab][Dab]T; lactam 4-C), the MIC was above 25 µM in [8] (M89963, 24 h); above 25 µM in assay [3] (M89955, 24 h); above 25 µM in assay [4] (M89953, 24 h); above 25 µM in assay [5] (M89952, 24 h); above 25 µM in [6] (M89951, 24 h); above 25 µM in assay [9] (M89949, 24 h). This compound also came in with an MIC in [7] (M89941, 24 h) above 25 µM.
As to COLISTIN, the MIC in assay [8], in assay [3], in [4], in assay [5], in [6] and in [9] was above 28 µM in each case. Besides, the MIC in [7] is above 28 µM.

Values taken from ChEMBL document CHEMBL4339192, “De Novo Designed Amphipathic α-Helical Antimicrobial Peptides Incorporating Dab and Dap Residues on the Polar Face To Treat the Gram-Negative Pathogen, Acinetobacter baumannii” (J Med Chem, 2019).
